Laboratory results reported in ChEMBL document CHEMBL5113379, “4-Oxooctahydroquinoline-1(2H)-carboxamides as hepatitis B virus (HBV) capsid core protein assembly modulators” (Bioorg Med Chem Lett, 2022).
Values after ≈ are worked out from the molar mass of the structure shown. Active and inactive are the calls of the source. The calls are words filed in the database; no cut-off is given here.

Assays:
Hepatitis B virus = test: Antiviral activity against HBV infected in mouse AML12HBV10 cells assessed as reduction in viral replication incubated for 48 hrs and measured by [alpha-32P]UTP-labeled radio-probe based dot blot hybridization assay; assay type: functional, organism-based
Outline: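 The test used the stable HBV line AML12HBV10, derived from immortalized mouse hepatocytes (AML12). HBV replication was measured by dot blot hybridization and EC50 was determined.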

[1] = Cytotoxicity against mouse […] measured by MTT assay; assay type: toxicity, cell-based, AML12HBV10
Outline: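 Cytotoxicity was measured by MTT assay in the stable HBV line AML12HBV10, derived from immortalized mouse hepatocytes (AML12), and CC50 was determined.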

[2] = Metabolic stability in human liver microsomes assessed as half-life; assay type: ADME, Microsome; conditions: for t1/2: microsomes
[3] = Metabolic stability in mouse liver microsomes assessed as half-life; assay type: ADME, Microsome; conditions: for t1/2: microsomes
[4] = Solubility of the compound at pH 4; assay type: physicochemical; conditions: buffer
[5] = Solubility of the compound at pH 7; assay type: physicochemical; conditions: buffer
[6] = Plasma protein binding in mouse; assay type: ADME, cell-free
[7] = Plasma protein binding in human; assay type: ADME, cell-free
[8] = Half-life in mouse at 3 mg/kg, iv; assay type: ADME, organism-based; conditions: in vivo
[9] = AUClast in mouse at 3 mg/kg, iv; assay type: ADME, organism-based; design: time 0 - last, dose 3 mg/kg, route iv; conditions: in vivo
[10] = Observed volume of distribution at steady state in mouse at 3 mg/kg, iv; assay type: ADME, organism-based; conditions: in vivo, read-out: Vdss
[11] = Half-life in mouse at 10 mg/kg, po; assay type: ADME, organism-based; conditions: in vivo
[12] = Cmax in mouse at 10 mg/kg, po; assay type: ADME, organism-based; design: dose 10 mg/kg, route po; conditions: in vivo
[13] = AUClast in mouse at 10 mg/kg, po; assay type: ADME, organism-based; design: time 0 - last, dose 10 mg/kg, route po; conditions: in vivo
[14] = Oral bioavailability in mouse at 10 mg/kg; assay type: ADME, organism-based; conditions: in vivo
HepDES19 [15] = test: Antiviral activity against HBV infected in human HepDES19 cells assessed reduction of amounts of encapsidated pgRNA 5 uM […] by northern blot hybridization assay; assay type: functional, cell-based
Outline: (§1)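 In tet-inducible HepDES19 cells, pgRNA transcription was induced by tetracycline removal; tet-maintained cells were the negative control. Treatment with DMSO or compound at 2 or 5 μM began 24 h after tet removal and lasted 6 days. Encapsidated pgRNA was detected by Northern blot hybridization, with ribosomal RNA as loading control.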

[16] = Apparent permeability across apical to basolateral membrane in human Caco-2 cells; assay type: ADME, cell-based
[17] = Apparent permeability across basolateral to apical membrane in human Caco-2 cells; assay type: ADME, cell-based
[18] = Efflux ratio for apparent permeability across basolateral to apical side to apical to basolateral side in human Caco2 cells; assay type: ADME, cell-based; conditions: Caco-2
HepDES19 [19] = test: Antiviral activity against HBV infected in human HepDES19 cells assessed reduction of amounts of encapsidated pgRNA 2 uM […] by northern blot hybridization assay; assay type: functional, cell-based; outline: as §1
HepDES19 [20] = test: Antiviral activity against HBV infected in human HepDES19 cells assessed as reduction in levels of intracellular core protein 2 uM measured by Western blot assay; assay type: functional, cell-based
Outline: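 HepDES19 cells kept in tetracycline, then switched to tet-free medium to induce pgRNA transcription and HBV DNA replication; tet-maintained cells serve as negative control. Treatment with compound or DMSO started 24 h after tet removal and continued for 6 days. Intracellular core protein was detected by Western blot with an antibody against the C-terminal 14 residues of core, with β-actin as loading control.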

HepDES19 [21] = test: Antiviral activity against HBV infected in human HepDES19 cells assessed as reduction of capsid associated HBV DNA 2 uM measured by agarose gel electrophoresis-based particle gel assay; assay type: functional, cell-based
Outline: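 HepDES19 cells were kept with tetracycline to block pgRNA transcription (negative control) or without it to induce pgRNA transcription and HBV DNA replication. Compounds (1, 2 or 5 μM) or DMSO were added starting 24 h after tet removal and kept for 6 days.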

[22] = Hepatitis B virus, AML12HBV10, 48 h

## O=C(Nc1ccc(F)c(Cl)c1)c1cccc2c1OCC2
Hepatitis B virus; [22]
  EC50: 2.18 µM
[1]; aml12hbv10
  CC50: 4.6 µM

## O=C1CCN(C(=O)Nc2ccc(F)c(Cl)c2)C2CCCCC12 (stereo in doubt; 61)
Hepatitis B virus; aml12hbv10
  EC50: 0.46 µM
[2]
  t1/2: 71 min
[3]
  t1/2: 56 min
[4]
  solubility: 239 µM (≈ 77.6 µg/mL)
[5]
  solubility: 253 µM (≈ 82.2 µg/mL)
[6]
  PPB: 94%
[7]
  PPB: 90%
[8]
  t1/2: 36 min
[9]
  AUClast: 1952 ng·h/mL
[10]
  Vd: 0.8 L/kg
[11]
  t1/2: 42 min
[12]
  Cmax: 2727 ng/mL
[13]
  AUClast: 4516 ng·h/mL
[14]
  F: 69%

## O=C1CC2CC1CN2C(=O)Nc1ccc(F)c(Cl)c1 (centres undefined)
Hepatitis B virus; [22]
  EC50: > 10 µM
[1]; aml12hbv10
  CC50: > 100 µM

## O=C(NCc1ccc(F)cc1F)c1cccc2c1OCCO2
Hepatitis B virus; [22]
  EC50: 4.62 µM
[1]; aml12hbv10
  CC50: > 20 µM

## O=C(Nc1ccc2ncsc2c1)c1cccc2c1OCCO2
Hepatitis B virus; [22]
  EC50: > 10 µM
[1]; aml12hbv10
  CC50: > 50 µM

## O=C(Nc1ccc(F)c(Cl)c1)C1CCCc2ccccc21 (centres undefined)
Hepatitis B virus; [22]
  EC50: 9.4 µM
[1]; aml12hbv10
  CC50: 25 µM

## O=C(Nc1ccc(F)c(Cl)c1)c1cccc2c1OC(F)(F)O2
Hepatitis B virus; [22]
  EC50: 0.11 µM
[2]
  t1/2: 16.4 min
[3]
  t1/2: 11 min
[1]; aml12hbv10
  CC50: > 100 µM

## CC1(C)Cc2cccc(C(=O)Nc3ccc(F)c(Cl)c3)c2O1
Hepatitis B virus; [22]
  EC50: 1.48 µM
[1]; aml12hbv10
  CC50: > 50 µM

## O=C(Nc1ccc(F)c(Cl)c1)c1cccc2ccoc12
Hepatitis B virus; [22]
  EC50: 0.73 µM
[2]
  t1/2: 61.2 min
[3]
  t1/2: 6 min
[1]; aml12hbv10
  CC50: > 100 µM

## Cc1cc(NC(=O)N2CCC(=O)[C@H]3CCCC[C@H]32)ccc1F
Hepatitis B virus; [22]
  EC50: 0.38 µM
[1]; aml12hbv10
  CC50: > 20 µM

## C[C@@H](NS(=O)(=O)c1ccc(F)c(C(=O)Nc2ccc(F)c(F)c2)c1)C1CC1
HepDES19 [15]
  Activity: Active

## O=C1CCCN(C(=O)Nc2ccc(F)c(Cl)c2)c2ccccc21
Hepatitis B virus; [22]
  EC50: > 10 µM
[1]; aml12hbv10
  CC50: > 100 µM

## O=C1CCN(C(=O)Nc2ccc(F)c(Cl)c2)[C@H]2CCCC[C@@H]12 (relative stereo)
Hepatitis B virus; aml12hbv10
  EC50: 0.71 µM
[2]; liver microsomes
  half-life: 56.8 min
[3]; liver microsomes
  half-life: 32 min
[1]; AML12HBV1 cells
  CC50: > 100 µM
[16]
  Papp A→B: 14.7 ×10⁻⁶ cm/s
[17]
  Papp B→A: 7.8 ×10⁻⁶ cm/s
[18]
  efflux ratio: 0.5

## O=C1CCN(C(=O)Nc2ccc(F)c(C(F)F)c2)[C@@H]2CCCC[C@H]12
Hepatitis B virus; [22]
  EC50: 0.26 µM
[2]
  t1/2: 69 min
[3]
  t1/2: 35 min
[1]; aml12hbv10
  CC50: > 20 µM

## O=C1CCN(C(=O)Nc2ccnc(Cl)n2)[C@@H]2CCCC[C@H]12
Hepatitis B virus; [22]
  EC50: > 10 µM
[1]; aml12hbv10
  CC50: > 100 µM

## O=C1CCN(C(=O)Nc2ccc(F)c(Cl)c2)c2ccccc21
Hepatitis B virus; [22]
  EC50: 1.32 µM
[2]
  t1/2: 47.2 min
[3]
  t1/2: 10 min
[1]; aml12hbv10
  CC50: > 12.5 µM

## O=C(Nc1cc(Cl)nc(Cl)c1)c1cccc2c1OCCO2
Hepatitis B virus; [22]
  EC50: 6.3 µM
[1]; aml12hbv10
  CC50: > 33.3 µM

## O=C(Nc1ccc(F)c(Cl)c1)c1cc(S(=O)(=O)N2CCC(O)CC2)cc2c1OCCO2
Hepatitis B virus; [22]
  EC50: 5.57 µM
[1]; aml12hbv10
  CC50: > 50 µM

## COC(=O)C1=C(C)NC(c2ncc(F)cc2F)=N[C@H]1c1ccc(F)cc1Cl
HepDES19 [19]
  Activity: Active
HepDES19 [20]
  Activity: Active
HepDES19 [21]
  Activity: Active

## O=C(Nc1ccc2c(c1)CCC2)c1cccc2c1OCCO2
Hepatitis B virus; [22]
  EC50: > 10 µM
[1]; aml12hbv10
  CC50: > 50 µM

## N#Cc1ccc(NC(=O)c2cccc3c2OCCO3)cc1Cl
Hepatitis B virus; [22]
  EC50: 3.84 µM
[1]; aml12hbv10
  CC50: > 50 µM

## O=C(Nc1ccc(F)c(Cl)c1)c1cccc2cc[nH]c12
Hepatitis B virus; [22]
  EC50: 4.48 µM
[1]; aml12hbv10
  CC50: > 33.3 µM

## O=C(Nc1ccnc(Cl)c1)c1cccc2c1OCCO2
Hepatitis B virus; [22]
  EC50: 4.65 µM
[1]; aml12hbv10
  CC50: > 100 µM

## O=C1CCN(C(=O)Nc2ccc(F)c(Cl)c2)C2CCCCC12 (centres undefined)
Hepatitis B virus; aml12hbv10
  EC50: 1.81 µM
[2]
  t1/2: 5 min
[3]
  t1/2: 7.8 min

## N#Cc1cc(NC(=O)N2CCC(=O)[C@H]3CCCC[C@H]32)ccc1F
Hepatitis B virus; [22]
  EC50: 0.85 µM
[1]; aml12hbv10
  CC50: > 20 µM

## C[C@@H](NS(=O)(=O)c1cc2c(c(C(=O)Nc3ccc(F)c(Cl)c3)c1)OCCO2)c1ccncc1
Hepatitis B virus; [22]
  EC50: 13.4 µM

## O=C1CCN(C(=O)Nc2ccc(F)c(Cl)c2)C(c2ccccc2)C1 (centres undefined)
Hepatitis B virus; [22]
  EC50: 5.01 µM
[1]; aml12hbv10
  CC50: > 100 µM
